In ChEMBL document CHEMBL4477235, “Evolution of a Novel, Orally Bioavailable Series of PI3Kδ Inhibitors from an Inhaled Lead for the Treatment of Respiratory Disease” (J Med Chem, 2016):
Active and inactive are the calls of the source. The calls are words filed in the database; no cut-off is given here.

Key:
[1] = Oral bioavailability in Sprague-Dawley rat at 3 mg/kg measured up to 7 hrs by LC-MS/MS analysis; format: ADME, organism-based; conditions: in vivo, 7 h
Summary of the method: (§1)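 Male Sprague Dawley rats, n = 2 per route, were dosed discretely at 3 mg/kg orally or 1 mg/kg intravenously. The dosing solution was DMSO/PEG200/water (5:45:50 v/v/v). Serial tail-vein blood samples were taken over 0–7 h, and parent compound was quantified by LC–MS/MS. Parameters were estimated by noncompartmental analysis.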

[2] = Volume of distribution at steady state in Sprague-Dawley rat at 3 mg/kg, po or 1 mg/kg, iv measured up to 7 hrs by LC-MS/MS analysis; format: ADME, organism-based; conditions: in vivo, read-out: Vdss; summary of the method: as §1
Rattus norvegicus = experiment: Anti-inflammatory activity in Brown Norway rat acute OVA model of TH2-driven lung inflammation assessed as protection against eosinophil recruitment in bronchoalveolar lavage fluid at 9 mg/kg, po pretreated for 30 mins followed by OVA challenge by DAPI staining based flow cytometry; format: functional, organism-based
Summary of the method: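 Male Brown Norway rats (250–300 g) sensitized i.p. with 10 μg OVA plus 20 mg Al(OH)₃ on days 1 and 7. Oral compound given 30 min before intratracheal OVA challenge on day 21 or 28, under isoflurane. BAL taken 48 h post-challenge. Leucocytes counted by flow cytometry, gated on FSC/SSC, with DAPI+ dead cells excluded.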

[3] = AUC(infinity) in Wistar Han rat at 1 mg/kg; format: ADME, organism-based; design: dose 1 mg/kg, time infinity; conditions: in vivo
[4] = AUC(infinity) in Brown Norway rat acute OVA model of TH2-driven lung inflammation at 3 mg/kg, po pretreated for 30 mins followed by OVA challenge; format: ADME, organism-based; design: dose 3 mg/kg, time infinity, route oral; conditions: in vivo
Summary of the method: (§2)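 Male Brown Norway rats weighing 250–300 g were sensitised intraperitoneally with 10 μg OVA plus 20 mg Al(OH)₃ in 1 mL on days 1 and 7. On day 21 or 28 they were challenged intratracheally with 0.2 mL OVA under isoflurane. Compound was dosed orally 30 min before challenge. Blood exposure was measured in the same animals, with the 1 h post-dose concentration also recorded.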

[5] = AUC(infinity) in Brown Norway rat acute OVA model of TH2-driven lung inflammation at 9 mg/kg, po pretreated for 30 mins followed by OVA challenge; format: ADME, organism-based; design: dose 9 mg/kg, route oral, time infinity; conditions: in vivo; summary of the method: as §2
[6] = Drug uptake in Wistar Han rat blood at 1 mg/kg measured 1 hr post dose; format: ADME, organism-based; conditions: read-out: Drug uptake
[7] = Drug uptake in blood of Brown Norway rat acute OVA model of TH2-driven lung inflammation at 9 mg/kg, po pretreated for 30 mins followed by OVA challenge measured 1 hr post dose; format: ADME, organism-based; conditions: read-out: Drug uptake
Summary of the method: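 Sensitized Brown Norway rats given oral compound 30 min before intratracheal OVA challenge. Blood concentration taken 1 h after dosing, i.e. 30 min after challenge.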

[8] = molecular target: Tyrosine-protein kinase Lck (Homo sapiens, UniProt P06239); experiment: Inhibition of LCK (unknown origin)
Tyrosine-protein kinase Lck, sequence (P06239 whole entry): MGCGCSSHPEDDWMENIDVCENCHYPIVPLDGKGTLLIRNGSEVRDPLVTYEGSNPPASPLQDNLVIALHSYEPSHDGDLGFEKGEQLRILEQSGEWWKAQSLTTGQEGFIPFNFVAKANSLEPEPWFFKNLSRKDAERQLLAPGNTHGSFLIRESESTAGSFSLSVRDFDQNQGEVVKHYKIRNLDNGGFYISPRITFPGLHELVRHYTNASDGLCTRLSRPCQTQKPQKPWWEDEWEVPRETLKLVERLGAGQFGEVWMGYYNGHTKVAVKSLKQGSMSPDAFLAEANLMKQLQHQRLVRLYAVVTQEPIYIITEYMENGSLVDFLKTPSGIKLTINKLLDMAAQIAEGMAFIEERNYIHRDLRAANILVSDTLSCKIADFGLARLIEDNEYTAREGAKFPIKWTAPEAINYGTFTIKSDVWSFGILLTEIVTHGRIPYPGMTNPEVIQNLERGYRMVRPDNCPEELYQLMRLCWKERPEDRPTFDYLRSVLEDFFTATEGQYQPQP

[9] = molecular target: Phosphatidylinositol 4-kinase type 2-alpha (Homo sapiens, UniProt Q9BTU6); experiment: Inhibition of PI4K2A (unknown origin)
Phosphatidylinositol 4-kinase type 2-alpha, sequence (Q9BTU6 whole entry, the tested form may be a part): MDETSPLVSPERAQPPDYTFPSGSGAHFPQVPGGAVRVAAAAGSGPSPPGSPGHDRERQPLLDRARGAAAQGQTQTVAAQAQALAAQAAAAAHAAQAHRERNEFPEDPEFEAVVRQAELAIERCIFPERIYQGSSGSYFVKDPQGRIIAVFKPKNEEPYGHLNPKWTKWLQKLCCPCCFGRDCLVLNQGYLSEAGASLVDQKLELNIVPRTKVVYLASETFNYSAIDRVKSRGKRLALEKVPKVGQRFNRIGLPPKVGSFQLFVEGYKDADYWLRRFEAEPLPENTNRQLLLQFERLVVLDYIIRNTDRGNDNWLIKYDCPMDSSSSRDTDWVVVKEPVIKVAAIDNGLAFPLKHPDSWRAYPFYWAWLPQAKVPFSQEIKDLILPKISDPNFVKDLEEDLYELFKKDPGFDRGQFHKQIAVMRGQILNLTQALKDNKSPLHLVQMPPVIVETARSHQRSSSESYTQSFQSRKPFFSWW

[10] = molecular target: Phosphatidylinositol 4-phosphate 3-kinase C2 domain-containing subunit beta (Homo sapiens, UniProt O00750); experiment: Inhibition of PIK3C2B (unknown origin)
Phosphatidylinositol 4-phosphate 3-kinase C2 domain-containing subunit beta, sequence (O00750 whole entry, the tested form may be a part): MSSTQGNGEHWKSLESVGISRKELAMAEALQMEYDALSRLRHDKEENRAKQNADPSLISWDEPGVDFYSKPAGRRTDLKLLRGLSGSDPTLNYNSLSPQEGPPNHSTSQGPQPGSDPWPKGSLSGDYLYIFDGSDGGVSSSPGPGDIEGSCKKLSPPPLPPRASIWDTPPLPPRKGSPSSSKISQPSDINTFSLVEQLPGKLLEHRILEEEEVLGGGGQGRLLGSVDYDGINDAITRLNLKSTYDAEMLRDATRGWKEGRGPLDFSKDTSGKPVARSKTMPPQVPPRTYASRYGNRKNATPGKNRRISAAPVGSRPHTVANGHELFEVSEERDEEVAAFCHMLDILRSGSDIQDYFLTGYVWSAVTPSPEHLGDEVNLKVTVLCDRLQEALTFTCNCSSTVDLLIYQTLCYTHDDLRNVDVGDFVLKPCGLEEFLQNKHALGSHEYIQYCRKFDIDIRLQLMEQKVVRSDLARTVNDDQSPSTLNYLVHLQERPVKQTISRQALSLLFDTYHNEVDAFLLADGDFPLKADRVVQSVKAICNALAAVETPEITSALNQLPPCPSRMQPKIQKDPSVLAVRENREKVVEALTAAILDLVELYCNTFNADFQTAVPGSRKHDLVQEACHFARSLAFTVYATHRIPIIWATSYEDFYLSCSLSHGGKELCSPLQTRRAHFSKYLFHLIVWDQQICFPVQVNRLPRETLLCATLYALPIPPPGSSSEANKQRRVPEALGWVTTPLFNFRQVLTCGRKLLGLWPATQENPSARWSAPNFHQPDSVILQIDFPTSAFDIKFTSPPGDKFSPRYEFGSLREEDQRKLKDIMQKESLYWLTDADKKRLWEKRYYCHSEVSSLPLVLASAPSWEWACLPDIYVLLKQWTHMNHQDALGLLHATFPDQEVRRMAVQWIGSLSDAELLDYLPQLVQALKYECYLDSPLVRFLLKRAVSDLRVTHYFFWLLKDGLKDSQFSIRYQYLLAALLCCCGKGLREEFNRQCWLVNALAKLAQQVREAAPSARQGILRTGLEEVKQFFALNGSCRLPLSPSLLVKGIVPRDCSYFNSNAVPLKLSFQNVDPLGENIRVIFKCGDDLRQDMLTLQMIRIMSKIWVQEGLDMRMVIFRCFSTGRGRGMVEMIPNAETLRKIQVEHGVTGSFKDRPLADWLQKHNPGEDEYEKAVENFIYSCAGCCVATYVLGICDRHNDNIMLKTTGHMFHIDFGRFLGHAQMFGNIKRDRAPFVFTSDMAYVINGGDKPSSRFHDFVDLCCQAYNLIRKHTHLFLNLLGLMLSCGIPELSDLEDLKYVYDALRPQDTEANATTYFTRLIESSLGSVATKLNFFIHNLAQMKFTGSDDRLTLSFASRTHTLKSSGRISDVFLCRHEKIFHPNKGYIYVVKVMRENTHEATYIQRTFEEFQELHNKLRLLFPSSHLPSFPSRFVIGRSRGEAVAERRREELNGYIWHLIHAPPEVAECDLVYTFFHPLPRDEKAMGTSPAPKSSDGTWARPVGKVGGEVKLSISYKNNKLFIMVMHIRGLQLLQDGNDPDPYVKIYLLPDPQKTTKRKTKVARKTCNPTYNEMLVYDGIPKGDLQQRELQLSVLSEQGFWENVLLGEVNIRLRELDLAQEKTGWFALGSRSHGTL

[11] = molecular target: Phosphatidylinositol 5-phosphate 4-kinase type-2 alpha (Homo sapiens, UniProt P48426); experiment: Inhibition of PIP4K2A (unknown origin)
Phosphatidylinositol 5-phosphate 4-kinase type-2 alpha, sequence (P48426 whole entry): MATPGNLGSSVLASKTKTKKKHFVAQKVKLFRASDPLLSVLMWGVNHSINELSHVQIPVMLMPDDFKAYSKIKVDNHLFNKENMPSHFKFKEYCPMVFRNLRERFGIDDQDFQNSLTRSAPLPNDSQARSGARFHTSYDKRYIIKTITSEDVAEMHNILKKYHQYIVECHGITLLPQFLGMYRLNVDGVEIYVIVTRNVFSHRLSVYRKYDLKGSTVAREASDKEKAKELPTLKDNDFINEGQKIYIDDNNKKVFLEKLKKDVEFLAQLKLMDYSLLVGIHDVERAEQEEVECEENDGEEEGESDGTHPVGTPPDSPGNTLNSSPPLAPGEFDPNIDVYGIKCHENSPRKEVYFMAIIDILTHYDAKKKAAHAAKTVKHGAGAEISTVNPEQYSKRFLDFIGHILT

[12] = molecular target: 3',5'-cyclic-AMP phosphodiesterase 4B (Homo sapiens, UniProt Q07343); experiment: Inhibition of PDE4B (unknown origin)
3',5'-cyclic-AMP phosphodiesterase 4B, sequence (Q07343 whole entry): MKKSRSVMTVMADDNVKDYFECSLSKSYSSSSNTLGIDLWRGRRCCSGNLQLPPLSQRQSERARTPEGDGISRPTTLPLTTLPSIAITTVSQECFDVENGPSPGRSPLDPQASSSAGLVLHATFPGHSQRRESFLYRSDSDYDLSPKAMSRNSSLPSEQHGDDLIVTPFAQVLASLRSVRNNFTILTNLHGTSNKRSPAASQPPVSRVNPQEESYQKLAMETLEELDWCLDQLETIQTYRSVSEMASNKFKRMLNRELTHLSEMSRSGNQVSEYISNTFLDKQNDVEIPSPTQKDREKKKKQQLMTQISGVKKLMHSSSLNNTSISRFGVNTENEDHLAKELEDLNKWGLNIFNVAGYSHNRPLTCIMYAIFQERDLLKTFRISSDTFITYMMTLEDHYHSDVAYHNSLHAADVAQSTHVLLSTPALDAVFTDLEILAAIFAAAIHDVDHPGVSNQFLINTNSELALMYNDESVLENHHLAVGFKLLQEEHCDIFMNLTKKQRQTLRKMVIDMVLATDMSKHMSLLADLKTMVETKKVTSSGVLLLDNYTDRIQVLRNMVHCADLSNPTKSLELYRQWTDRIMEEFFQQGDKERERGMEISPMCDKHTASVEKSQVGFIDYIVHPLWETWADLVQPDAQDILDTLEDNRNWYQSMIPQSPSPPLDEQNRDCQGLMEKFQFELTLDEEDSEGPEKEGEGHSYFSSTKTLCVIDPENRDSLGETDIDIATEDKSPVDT

F [1]: 54%
Vd [2]: 1.1 L/kg
AUC(0-inf) [3]: 673 ng·h/mL
AUC(0-inf) [4]: 454 ng·h/mL
AUC(0-inf) [5]: 2620 ng·h/mL
concentration at 1 h [6]: 520 nM
concentration at 1 h [7]: 1270 nM
IC50 [8]: > 10 µM
IC50 [9]: > 10 µM
IC50 [10]: > 10 µM
IC50 [11]: > 10 µM
IC50 [12]: > 10 µM
Compound: COc1ncc(-c2cc3c(c(NC(=O)CN4CCOCC4)c2)COC3)cc1NS(C)(=O)=O
Activity (Rattus norvegicus): inactive
